Measurements: ChEMBL document CHEMBL3769342, “Supramolecular Inhibition of Neurodegeneration by a Synthetic Receptor” (ACS Med Chem Lett, 2015)
Active and inactive are the calls of the source. No cut-off for these calls is given here.

How the values were obtained:
[1] = Binding affinity to MPP+ assessed as upfield shift resonance at 1.2 equivalents of compound by 1H NMR analysis
[2] = organism: Danio rerio; experiment: Neurotoxicity in zebrafish model of MPTP-induced tyrosine hydroxylase defeciency assessed as phenotypic changes at 100 uM after 48 hrs by immunofluorescence assay; format: organism-based; settings: in vivo
[3] = Binding affinity to MPP+ in PBS buffer solution at pH 7.4 by UV-vis titration method
Method in brief: (§1)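 UV-vis titration in 0.01 M PBS, pH 7.4: host added in increasing amounts to the guest solution. Guest absorbance followed at 242 nm, plotted against host concentration and fitted by nonlinear least squares to a 1:1 model to give Ka.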

[4] = Binding affinity to MPTP in PBS buffer solution at pH 7.4 by UV-vis titration method; method in brief: as §1
[5] = organism: Danio rerio; experiment: Neuroprotective activity against MPTP-induced tyrosine hydroxylase deficiency in zebrafish larval brain assessed as tyrosine hydroxylase viability in neuron at 100 uM after 48 hrs by immunofluorescence assay (reference value: 49.93 +/- 5.26%); format: functional
[6] = Binding affinity to MPTP by ESI-MS analysis
[7] = Binding affinity to MPTP assessed as upfield shift resonance at 1.2 equivalents of compound by 1H NMR analysis
[8] = organism: Danio rerio; experiment: Neuroprotective activity against MPTP-induced locomotion defeciency in zebrafish larvae assessed as swimming distance at 100 uM incubated for 5 days measured for 45 mins by automated video tracking system based method (reference value: 1368.76 +/- 404.62 cm); format: functional
[9] = organism: Danio rerio; experiment: Neurotoxicity in zebrafish larvae assessed as swimming distance at 100 uM incubated for 5 days measured for 45 mins by automated video tracking system based method (reference value: 3773.21 +/- 386.24 cm); format: ADME, organism-based; settings: in vivo
[10] = Binding affinity to MPTP at 0.5 equivalents of compound by 1H NMR analysis
[11] = Neurotoxicity in zebrafish larvae assessed as tyrosine hydroxylase viability in neuron at 100 uM after 48 hrs by immunofluorescence assay relative to control; format: organism-based, Danio rerio; settings: tyrosine hydroxylase-positive neurons, read-out: Activity
[12] = Binding affinity to MPP+ by ESI-MS analysis

O=C1N2CN3C(=O)N4CN5C(=O)N6CN7C(=O)N8CN9C(=O)N%10CN%11C(=O)N%12CN%13C(=O)N%14CN1[C@H]1[C@@H]2N2CN%15C(=O)N(CN%16C(=O)N(CN%17C(=O)N(CN%18C(=O)N(CN%19C(=O)N(CN%20C(=O)N(CN1C2=O)[C@H]%14[C@@H]%20%13)[C@H]%12[C@@H]%19%11)[C@H]%10[C@@H]%189)[C@H]8[C@@H]%177)[C@H]6[C@@H]%165)[C@H]4[C@@H]%153
Activity [1]: Active
Activity [2]: Non-toxic
Ka [3]: 1.05 ×10⁵ /M
Ka [4]: 4.8 ×10⁴ /M
Activity [5]: 79.44%
Activity [6]: Active
Activity [7]: < 1 ppm
Activity [8]: 3487.02 cm
Activity [9]: 4167.89 cm
Activity [10]: Active
viability at 48 h, 100 µM [11]: 91%
Activity [12]: Active
